Measured values reported in ChEMBL document CHEMBL3217512, “Indole/triazole conjugates are selective inhibitors and inducers of bacterial biofilms” (Medchemcomm, 2013).
pIC50: −log10 of the molar value.

Columns and labels:
Staphylococcus aureus [1] = experiment: Antimicrobial activity against Staphylococcus aureus 29213 assessed as effect on planktonic growth at PC75 after 2 to 24 hrs by colony count method; type: organism-based; settings: in vivo
Staphylococcus aureus [2] = experiment: Antimicrobial activity against methicillin-resistant Staphylococcus aureus BAA 44 assessed as effect on planktonic growth at IC50 after 2 to 24 hrs by colony count method; type: organism-based; settings: in vivo
Staphylococcus aureus [3] = experiment: Antimicrobial activity against methicillin-resistant Staphylococcus aureus BAA 44 assessed as effect on planktonic growth at PC75 after 2 to 24 hrs by colony count method; type: organism-based; settings: in vivo
Escherichia coli [4] = experiment: Antimicrobial activity against Escherichia coli K-12 ER2718 assessed as effect on planktonic growth at PC75 after 2 to 24 hrs by colony count method; type: organism-based; settings: in vivo
Acinetobacter baumannii [5] = experiment: Antimicrobial activity against Acinetobacter baumannii 19606 assessed as effect on planktonic growth at 50 uM after 2 to 24 hrs; design: species or system ATCC 19606
How it was run: (§1)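 Growth curve analysis of planktonic bacteria with each biofilm inducer at 50 μM, used to assess toxicity.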

Staphylococcus aureus [6] = experiment: Antimicrobial activity against methicillin-resistant Staphylococcus aureus BAA 44 assessed as effect on planktonic growth at PC50 after 2 to 24 hrs; type: organism-based; settings: in vivo
Acinetobacter baumannii [7] = experiment: Antimicrobial activity against Acinetobacter baumannii 19606 assessed as effect on planktonic growth at PC75 after 2 to 24 hrs by colony count method; design: species or system ATCC 19606
Staphylococcus aureus [8] = experiment: Induction of biofilm formation in methicillin-resistant Staphylococcus aureus BAA 44 at 50 uM after 24 hrs by crystal violet staining-based assay relative to control; type: functional
How it was run: (§2)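 Static biofilm development in MRSA, read out by crystal violet staining against an untreated control. Initial screen at 150 μM. Inhibitors then went to dose-response, with IC50 taken as the concentration giving 50% inhibition of biofilm growth. Induction was judged at 50 μM: under 50% induction counted as "inducer", over 50% as "strong inducer".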

Staphylococcus aureus [9] = experiment: Antimicrobial activity against Staphylococcus aureus 29213 assessed as effect on planktonic growth at PC25 after 2 to 24 hrs by colony count method; type: organism-based; settings: in vivo
Staphylococcus aureus [10] = experiment: Induction of biofilm formation in Staphylococcus aureus 29213 at 50 uM after 24 hrs by crystal violet staining-based assay relative to control; type: functional
How it was run: (§3)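 Static biofilm assay with compounds at 50 μM and crystal violet read-out, relative to an untreated control. Compounds increasing biofilm by less than 50% were called inducers, and by more than 50% strong inducers.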

Acinetobacter baumannii [11] = experiment: Antimicrobial activity against Acinetobacter baumannii 19606 assessed as effect on planktonic growth at PC75 after 2 to 24 hrs; design: species or system ATCC 19606
Staphylococcus aureus [12] = experiment: Antimicrobial activity against Staphylococcus aureus 29213 assessed as effect on planktonic growth at IC50 after 2 to 24 hrs; type: organism-based; settings: in vivo
Escherichia coli [13] = experiment: Antimicrobial activity against Escherichia coli K-12 ER2718 assessed as effect on planktonic growth at IC50 after 2 to 24 hrs by colony count method; type: organism-based
Staphylococcus aureus [14] = experiment: Antimicrobial activity against methicillin-resistant Staphylococcus aureus BAA 44 assessed as effect on planktonic growth at PC75 after 2 to 24 hrs; type: organism-based; settings: in vivo
Staphylococcus aureus [15] = experiment: Antimicrobial activity against methicillin-resistant Staphylococcus aureus BAA 44 assessed as effect on planktonic growth at PC50 after 2 to 24 hrs by colony count method; type: organism-based; settings: in vivo
Staphylococcus aureus [16] = experiment: Antimicrobial activity against methicillin-resistant Staphylococcus aureus BAA 44 assessed as effect on planktonic growth at PC25 after 2 to 24 hrs; type: organism-based; settings: in vivo
Escherichia coli [17] = experiment: Antimicrobial activity against Escherichia coli K-12 ER2718 assessed as effect on planktonic growth at PC25 after 2 to 24 hrs by colony count method; type: organism-based
Acinetobacter baumannii [18] = experiment: Antimicrobial activity against Acinetobacter baumannii 19606 assessed as effect on planktonic growth at IC50 after 2 to 24 hrs; design: species or system ATCC 19606
Staphylococcus aureus [19] = experiment: Antimicrobial activity against Staphylococcus aureus 29213 assessed as effect on planktonic growth at PC50 after 2 to 24 hrs by colony count method; type: organism-based; settings: in vivo
Escherichia coli [20] = experiment: Antimicrobial activity against Escherichia coli K-12 ER2718 assessed as effect on planktonic growth at 50 uM after 2 to 24 hrs; type: organism-based; how it was run: as §1
Escherichia coli [21] = experiment: Antimicrobial activity against Escherichia coli K-12 ER2718 assessed as effect on planktonic growth at PC50 after 2 to 24 hrs; type: organism-based
Staphylococcus aureus [22] = experiment: Antimicrobial activity against Staphylococcus aureus 29213 assessed as effect on planktonic growth at PC50 after 2 to 24 hrs; type: organism-based; settings: in vivo
Acinetobacter baumannii [23] = experiment: Induction of biofilm formation in Acinetobacter baumannii 19606 at 50 uM after 24 hrs by crystal violet staining-based assay relative to control; type: functional, ATCC 19606 = CIP 70.34 = JCM 6841; how it was run: as §3
Staphylococcus aureus [24] = experiment: Antimicrobial activity against Staphylococcus aureus 29213 assessed as effect on planktonic growth at 50 uM after 2 to 24 hrs; type: organism-based; how it was run: as §1
Acinetobacter baumannii [25] = experiment: Antimicrobial activity against Acinetobacter baumannii 19606 assessed as effect on planktonic growth at IC50 after 2 to 24 hrs by colony count method; design: species or system ATCC 19606
Acinetobacter baumannii [26] = experiment: Antimicrobial activity against Acinetobacter baumannii 19606 assessed as effect on planktonic growth at PC25 after 2 to 24 hrs by colony count method; design: species or system ATCC 19606
Escherichia coli [27] = experiment: Induction of biofilm formation in Escherichia coli K-12 ER2718 at 50 uM after 24 hrs by crystal violet staining-based assay relative to control; type: functional; how it was run: as §3
Staphylococcus aureus [28] = experiment: Antimicrobial activity against methicillin-resistant Staphylococcus aureus BAA 44 assessed as effect on planktonic growth at PC25 after 2 to 24 hrs by colony count method; type: organism-based; settings: in vivo
Escherichia coli [29] = experiment: Antimicrobial activity against Escherichia coli K-12 ER2718 assessed as effect on planktonic growth at IC50 after 2 to 24 hrs; type: organism-based
Escherichia coli [30] = experiment: Antimicrobial activity against Escherichia coli K-12 ER2718 assessed as effect on planktonic growth at PC75 after 2 to 24 hrs; type: organism-based; settings: in vivo
Staphylococcus aureus [31] = experiment: Antimicrobial activity against Staphylococcus aureus 29213 assessed as effect on planktonic growth at PC25 after 2 to 24 hrs; type: organism-based; settings: in vivo
Acinetobacter baumannii [32] = experiment: Antimicrobial activity against Acinetobacter baumannii 19606 assessed as effect on planktonic growth at PC25 after 2 to 24 hrs; design: species or system ATCC 19606
Staphylococcus aureus [33] = experiment: Antimicrobial activity against methicillin-resistant Staphylococcus aureus BAA 44 assessed as effect on planktonic growth at 50 uM after 2 to 24 hrs; type: organism-based
How it was run: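 Growth-curve analysis of planktonic MRSA in the presence of each biofilm inducer at 50 μM, to check for toxicity.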

Acinetobacter baumannii [34] = experiment: Antimicrobial activity against Acinetobacter baumannii 19606 assessed as effect on planktonic growth at PC50 after 2 to 24 hrs by colony count method; design: species or system ATCC 19606
Staphylococcus aureus [35] = experiment: Antimicrobial activity against Staphylococcus aureus 29213 assessed as effect on planktonic growth at PC75 after 2 to 24 hrs; type: organism-based; settings: in vivo
Acinetobacter baumannii [36] = experiment: Antimicrobial activity against Acinetobacter baumannii 19606 assessed as effect on planktonic growth at PC50 after 2 to 24 hrs; design: species or system ATCC 19606
Staphylococcus aureus [37] = experiment: Antimicrobial activity against Staphylococcus aureus 29213 assessed as effect on planktonic growth at IC50 after 2 to 24 hrs by colony count method; type: organism-based; settings: in vivo
Escherichia coli [38] = experiment: Antimicrobial activity against Escherichia coli K-12 ER2718 assessed as effect on planktonic growth at PC50 after 2 to 24 hrs by colony count method; type: organism-based; settings: in vivo
Staphylococcus aureus [39] = experiment: Antimicrobial activity against methicillin-resistant Staphylococcus aureus BAA 44 assessed as effect on planktonic growth at IC50 after 2 to 24 hrs; type: organism-based; settings: in vivo
Escherichia coli [40] = experiment: Antimicrobial activity against Escherichia coli K-12 ER2718 assessed as effect on planktonic growth at PC25 after 2 to 24 hrs; type: organism-based
Staphylococcus aureus [41] = experiment: Inhibition of biofilm formation in methicillin-resistant Staphylococcus aureus BAA 44 after 24 hrs by crystal violet staining-based assay; type: functional, organism-based; settings: BAA 44, 24 h; how it was run: as §2
Escherichia coli [42] = experiment: Inhibition of biofilm formation in Escherichia coli K-12 ER2718 at 150 uM after 24 hrs by crystal violet staining-based assay relative to control; type: functional; settings: K-12 ER2718, 24 h
Acinetobacter baumannii [43] = experiment: Inhibition of biofilm formation in Acinetobacter baumannii 19606 after 24 hrs by crystal violet staining-based assay; type: functional; settings: ATCC 19606 = CIP 70.34 = JCM 6841, 24 h
How it was run: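 Compounds active in the 150 μM screen were taken into dose-response studies under static conditions with a crystal violet read-out. IC50 is the concentration that inhibits 50% of biofilm growth relative to an untreated control.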

`CCCCCCCc1ccc(C(=O)NCCn2cc(Cc3c(Br)[nH]c4ccccc34)nn2)cc1` was tested, and the Activity (Staphylococcus aureus [1]) was “Non-toxic”, the Activity (Staphylococcus aureus [2]) was “Non-toxic” and the Activity (Staphylococcus aureus [3]) was “Non-toxic”. For the same molecule, the Activity (Escherichia coli [4]) was “Non-toxic”, the Activity (Acinetobacter baumannii [5]) was “Non-toxic” and the Activity (Staphylococcus aureus [6]) was “Non-toxic”. The Activity (Acinetobacter baumannii [7]) was “Non-toxic”, the Activity (Staphylococcus aureus [8]) was greater than 50% and the Activity (Staphylococcus aureus [9]) was “Non-toxic”. For the same molecule, the Activity (Staphylococcus aureus [10]) was less than 50%, the Activity (Acinetobacter baumannii [11]) was “Non-toxic” and the Activity (Staphylococcus aureus [12]) was “Non-toxic”. For the same molecule, the Activity (Escherichia coli [13]) was “Non-toxic”, the Activity (Staphylococcus aureus [14]) was “Non-toxic” and the Activity (Staphylococcus aureus [15]) was “Non-toxic”. The Activity (Staphylococcus aureus [16]) was “Non-toxic”, the Activity (Escherichia coli [17]) was “Non-toxic” and the Activity (Acinetobacter baumannii [18]) was “Non-toxic”. The Activity (Staphylococcus aureus [19]) was “Non-toxic”, the Activity (Escherichia coli [20]) was “Non-toxic” and the Activity (Escherichia coli [21]) was “Non-toxic”. The Activity (Staphylococcus aureus [22]) was “Non-toxic”, the Activity (Acinetobacter baumannii [23]) was less than 50% and the Activity (Staphylococcus aureus [24]) was “Non-toxic”. For the same molecule, the Activity (Acinetobacter baumannii [25]) was “Non-toxic”, the Activity (Acinetobacter baumannii [26]) was “Non-toxic” and the Activity (Escherichia coli [27]) was less than 50%. For the same molecule, the Activity (Staphylococcus aureus [28]) was “Non-toxic”, the Activity (Escherichia coli [29]) was “Non-toxic” and the Activity (Escherichia coli [30]) was “Non-toxic”. For the same molecule, the Activity (Staphylococcus aureus [31]) was “Non-toxic”, the Activity (Acinetobacter baumannii [32]) was “Non-toxic” and the Activity (Staphylococcus aureus [33]) was “Non-toxic”. For the same molecule, the Activity (Acinetobacter baumannii [34]) was “Non-toxic”, the Activity (Staphylococcus aureus [35]) was “Non-toxic” and the Activity (Acinetobacter baumannii [36]) was “Non-toxic”. The Activity (Staphylococcus aureus [37]) was “Non-toxic”, the Activity (Escherichia coli [38]) was “Non-toxic” and the Activity (Staphylococcus aureus [39]) was “Non-toxic”. For the same molecule, the Activity (Escherichia coli [40]) was “Non-toxic”.

For `O=C(Cn1cc(Cc2c(Br)[nH]c3ccccc23)nn1)Nc1ccccc1`, the Activity (Staphylococcus aureus [1]) was “Non-toxic”, the Activity (Staphylococcus aureus [2]) was “Non-toxic” and the Activity (Staphylococcus aureus [9]) was “Non-toxic”. The Activity (Staphylococcus aureus [10]) was greater than 50%, the Activity (Staphylococcus aureus [12]) was “Non-toxic” and the Activity (Escherichia coli [13]) was “Non-toxic”. The pIC50 (Staphylococcus aureus [41]) was 3.82, the Activity (Acinetobacter baumannii [18]) was “Non-toxic” and the Activity (Staphylococcus aureus [19]) was “Non-toxic”. For the same molecule, the Activity (Staphylococcus aureus [22]) was “Non-toxic”, the Activity (Staphylococcus aureus [24]) was “Non-toxic” and the Activity (Acinetobacter baumannii [25]) was “Non-toxic”. The inhibition at 150 µM (Escherichia coli [42]) was 12%, the Activity (Escherichia coli [29]) was “Non-toxic” and the Activity (Staphylococcus aureus [31]) was “Non-toxic”. For the same molecule, the Activity (Staphylococcus aureus [35]) was “Non-toxic”, the pIC50 (Acinetobacter baumannii [43]) was 3.49 and the Activity (Staphylococcus aureus [37]) was “Non-toxic”. The Activity (Staphylococcus aureus [39]) was “Non-toxic”.
